Sampled rows, rich in hits. Any-hit rate of the full collection: about 1.9%.
PP1 counter: counter-screen for PP5 inhibitors: inhibitors of human PP1-alpha; purified PP1alpha, OMFP fluorescence; inhibition, % at 6.7 µM; actives 0.9% (n = 320,000);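 active = inhibition above the mean inhibition of all tested compounds plus 3 SD, computed separately for each screening campaign, cut at about 15% in these data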
NS3 helicase inh: inhibitors of Hepatitis C virus NS3 helicase | actives 0.56% (n = 290,000) | AID 1800 | inhibition, % at 10.9 µM | NS3 helicase DNA unwinding, Cy5 molecular beacon fluorescence;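 active = inhibition above the mean of all tested compounds plus 3 SD, set per campaign, cut at about 35% in these data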;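 note: 0% = DMSO wells and 100% = thioflavine S control wells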
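Measured by: Cy5 fluorescence, 0 and 60 min reads / Assay system: NS3 helicase fragment of HCV / Control set: low DMSO, high thioflavine S at 110 µM / Times: 1 h reaction at 25 °C, ATP-initiated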
HIF act: HIF pathway transcriptional activation. U2OS HRE-luciferase reporter, luminescence; normalized: DMSO 0%, desferrioxamine 100%. activation, % at 7.5 µM (by protocol). actives 0.32% (n = 300,000). AID 1910;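 active = mean activation of at least 10% of the iron chelator positive control signal, with at least half of replicates also reaching 10%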
FID counter: displaces DNA intercalator in HCV helicase counter-screen; actives 0.17% (n = 290,000); AID 1845; inhibition, % at 7.9 µM; DNA fluorescent intercalator displacement, fluorescence; in the data active = inhibition above about 37%;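 note: 0% = vehicle and 100% = reference compound; higher means more ethidium bromide displaced from hairpin DNA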
PP5 primary: PP5 (human) phosphatase inhibition. purified PP5c, OMFP substrate fluorescence. actives 0.18% (n = 320,000). P53041. inhibition, % at 6.7 µM. AID 1987;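 active = inhibition above the campaign's mean inhibition across all tested compounds plus 3 SD, cut at about 9.5% in these data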;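 note: 0% = DMSO only and 100% = 100 µM cantharidin control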
Target sequence (P53041 whole entry, looked up): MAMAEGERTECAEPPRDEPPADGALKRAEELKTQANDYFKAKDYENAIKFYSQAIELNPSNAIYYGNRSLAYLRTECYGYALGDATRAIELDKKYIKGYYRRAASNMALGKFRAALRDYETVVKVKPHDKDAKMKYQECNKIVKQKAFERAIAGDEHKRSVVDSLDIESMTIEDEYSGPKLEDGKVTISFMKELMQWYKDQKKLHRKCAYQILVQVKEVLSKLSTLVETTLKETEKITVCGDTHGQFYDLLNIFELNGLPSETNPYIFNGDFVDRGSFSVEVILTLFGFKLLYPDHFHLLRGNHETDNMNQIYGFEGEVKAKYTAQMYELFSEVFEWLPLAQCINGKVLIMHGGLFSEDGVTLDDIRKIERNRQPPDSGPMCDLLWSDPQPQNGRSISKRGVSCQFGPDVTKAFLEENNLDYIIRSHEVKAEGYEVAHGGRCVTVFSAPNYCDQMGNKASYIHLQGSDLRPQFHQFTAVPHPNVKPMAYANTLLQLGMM
An asterisk follows results filed as active; . = no result given; ! = a repeat was not active.

SMILES | PP1 counter | NS3 helicase inh | HIF act | FID counter | PP5 primary
CC(C)OC(=O)C(C)Nc1ccc(F)c(Cl)c1 (stereo not given) | -5.2 | 0.8 | -0.1 | -3.0 | 0.9
CCN(CCNC(=O)C1CCN(Cc2nc(-c3ccc(Cl)cc3)oc2C)CC1)c1ccccc1 | 6.0 | -47.0 | -1.4 | 44.1* | 2.9
Cc1noc(/C=C/c2ccco2)c1S(=O)(=O)N1CCC(C(=O)N2c3ccccc3CC2C)CC1 (stereo not given) | 17.4* | 4.7 | -0.7 | -32.0 | 0.3
COc1cccc(C(=O)SC2=NCCS2)c1 | -1.1 | -2.0 | 327.2* | -1.2 | 1.1
Cc1cc(O)c(C(C)C)cc1N=Nc1ccccc1C(=O)O | 3.9 | 0.4 | -0.6 | -25.8 | 2.5
COc1ccc(CN2CCNC(=O)C2CC(=O)NC2CCCCC2)c(OC)c1 (stereo not given) | -1.1 | -27.2 | -2.2 | -17.1 | 2.2
CC1CCCN(C(c2cccs2)c2nnnn2Cc2ccccc2)C1 (stereo not given) | 7.0 | -5.3 | 0.1 | -25.8 | 2.5
O=C(O)C1=CC(=C(c2ccc(O)c(C(=O)O)c2)c2ccc(O)c(C(=O)O)c2)C=CC1=O | 82.4* | . | . | . | -1.3
O=c1[nH]c(C2CCN(S(=O)(=O)c3ccc4c(c3)OCCO4)CC2)nc2c1nnn2Cc1ccccc1 | . | -18.9 | -0.4 | -40.6 | .
CCCc1cc(C(=O)OCC(=O)N2CCN(c3ccc(OC)cc3)CC2)sc1C | -0.4 | . | . | . | 0.8
O=C(NCCc1ccccc1)c1cc2sccc2n1Cc1ccccc1 | 11.5 | 15.6 | 74.6* | -17.6 | 3.4
CCN(CC)CCCNc1nc2cc(OC)c(OC)cc2c2nc(-c3ccccc3)nn12 | -1.3 | -13.3 | -6.0 | 50.5* | 3.6
COc1cccc(C(=O)Nc2ccc(-c3nc4ccccc4o3)c(O)c2)c1 | 15.6* | -2.8 | 0.4 | -4.1 | 4.0
CN(C)c1cc[n+](CC(=O)Nc2ccc(OC(F)F)cc2)cc1 | -2.4 | 14.2 | 0.1 | 12.2 | -0.1
O=c1[nH]c2c(c(=O)[nH]1)CCC2 | -2.2 | -3.3 | 0.0 | -0.2 | -2.2
CC(=O)N1CCN(c2ccc(S(=O)(=O)NCCN(C(C)C)C(C)C)cc2[N+](=O)[O-])CC1 | -0.7 | -3.7 | 1.1 | 9.5 | 0.1
C=CCNC(=S)N/N=C(\C)c1ccccn1 | -2.7 | -0.4 | 13.5* | -1.4 | -0.9
CNc1nc(C)c(C(=O)OCC(=O)OC)s1 | -3.3 | -4.3 | 0.0 | 37.1* | 0.5
O=C(Cc1c(F)cccc1Cl)NNC(=S)Nc1ccc(S(=O)(=O)Nc2ncccn2)cc1 | 0.0 | -1.1 | -0.1 | -9.7 | 1.0
Cc1ccc(NC(=O)C(=O)NCCN2CCN(C(=S)Nc3ccccc3)CC2)cc1 | -4.0 | -2.5 | 0.2 | -1.6 | 2.6
CC(Oc1ccc2ccc(=O)oc2c1)C(=O)NCCN1CCOCC1 (stereo not given) | -4.1 | 0.9 | 60.5* | -9.1 | 2.6
O=C(Nc1ncn[nH]1)c1ccc(Cl)c(S(=O)(=O)Nc2ccc(Cl)cc2)c1 | 16.5* | 3.6 | -0.3 | -7.3 | 2.1
C#CCOCCOCCOCCNc1nc(N2CCN(C(=O)[C@H](CCCCN)n3cc(C(N)[C@H](C)CC)nn3)CC2)nc(N2CCN(C(=O)[C@H](CCC(=O)O)n3cc(C(N)[C@H](C)CC)nn3)CC2)n1 (stereo not given in full) | -0.1 | -37.4 | -0.5 | 29.8 | 0.3
C=CCc1cc(Cl)ccc1OCCNCCN1CCOCC1 | 10.8 | -8.8 | 0.0 | 39.2* | 0.2
Cc1cc(C)cc(NC(=O)COc2ccc(C(=S)N3CCOCC3)cc2)c1 | -1.8 | -10.5 | 0.2 | -19.6 | 0.4
SMILES | PP1 counter | NS3 helicase inh | HIF act | FID counter | PP5 primary
O=C(Nc1ccccc1)Nc1cccc(C(F)(F)F)c1 | -3.7 | -5.8 | 2.1 | 8.0 | 5.1
O=C(CSc1nnc(-c2ccc(O)cc2)n1Cc1ccco1)c1ccccc1 | 2.9 | 2.7 | -0.2 | -15.3 | 1.1
CCN(CC)CCn1c2ccccc2c2nc3ccc([N+](=O)[O-])cc3cc21 | -4.2 | 3.0 | 4.8 | 43.9* | -0.3
CN(C)c1ccc(O)c2c1CC1CC3C(N(C)C)C(=O)C(C(N)=O)=C(O)[C@@]3(O)C(=O)C1=C2O (stereo not given in full) | 10.3 | . | -0.2 | . | 1.2
COc1ccc(NC(=O)C2CCCN(S(=O)(=O)c3ccc4c(c3)oc(=O)n4C)C2)c(OC)c1 (stereo not given) | -2.9 | -7.7 | -0.2 | -23.3 | 1.6
COc1ccc(C(=O)Nc2ccccc2C(=O)O)cc1NC(=O)C(c1ccccc1)c1ccccc1 | 13.2 | 16.0 | 0.7 | -6.6 | 2.8
C/C(=N\Nc1ncnc2sc(C)c(C)c12)c1ccccn1 | 6.0 | 4.5 | 95.8* | -13.4 | 2.9
O=C(C[n+]1ccccc1)Nc1ccc(Oc2ccccc2)cc1 | -2.4 | -48.4 | 0.9 | 36.7* | -0.1
COc1ccc(S(=O)(=O)N2CCC(C(=O)NCc3cccc(OC)c3)CC2)cc1 | 0.3 | 3.5 | -37.1 | -17.0 | 0.0
N#C/C(=C/c1ccccc1)c1nn(CCO)c(N)c1C#N | -3.1 | -2.3 | -5.8 | 3.5 | 0.8
COc1ccc(C(=O)N/N=C/c2cc(Br)ccc2O)cc1OC | 1.7 | 3.8 | 39.5* | -15.0 | 1.6
O=C(c1ccco1)[C@@H]1[C@@H]2C(=O)N(c3ccc(Br)cc3)C(=O)[C@@H]2C2c3ccccc3C=CN21 (stereo not given in full) | . | 42.8* | . | -27.1 | .
O=c1cc(O)nc(SCc2ccccc2)n1-c1ccccc1 | 16.8*! | 15.3 | -0.1 | -2.9 | -1.1
COc1cc(/C=C/C(=O)OCC(=O)Nc2nnc(-c3ccccc3)o2)cc(OC)c1OC | 6.8 | . | 0.0 | . | -0.1
Cc1cc(C)n2c(Nc3ccc4c(c3)OCCO4)c(-c3ccco3)nc2n1 | . | 60.4* | . | -17.3 | .
COc1ccccc1N1CCN(Cc2ccc(O)c3ncccc23)CC1 | 15.4* | -17.0 | 26.9* | -7.9 | 1.7
CC(=O)c1cccc(OCC(O)CNCCc2ccc(Cl)cc2)c1 (stereo not given) | -1.3 | -10.0 | 0.1 | 3.1 | -0.5
O=C(c1ccc(-c2cc3ccccc3oc2=O)cc1)N1CCN(c2ccc(Cl)cc2[N+](=O)[O-])CC1 | 16.3* | -4.8 | -0.4 | -3.6 | 3.6
O=c1cc(CSc2nnnn2-c2ccccc2)nc(Nc2ccc(F)cc2)[nH]1 | 15.3* | 4.5 | -0.1 | -14.8 | 2.1

Screening data from PubChem BioAssay.
